Residue numbers refer to the chain shown, from its start. Blank lines part the entries; values can stand above or below the compound they belong to.
What was measured:
[1] = Fasting plasma concentrations in healthy volunteers by SLCO1B1 genotype; conditions: for Plasma concentration, ratio to control (95% CI) / Plasma concentration, geometric mean (95% CI): fasting, adjusted for sex; for Mean fasting plasma concentration, lower in women than in men: women vs men, 356 healthy volunteers
[2] = molecular target: T1, OATP1B1*1A (Homo sapiens, UniProt Q9Y6L6); test: Uptake into transporter-transfected vs wild-type HEK293 cells; type: in vitro ADME; conditions: experiment 3, substrate 1 µM, 2 minutes
T1 sequence (Q9Y6L6 1-691): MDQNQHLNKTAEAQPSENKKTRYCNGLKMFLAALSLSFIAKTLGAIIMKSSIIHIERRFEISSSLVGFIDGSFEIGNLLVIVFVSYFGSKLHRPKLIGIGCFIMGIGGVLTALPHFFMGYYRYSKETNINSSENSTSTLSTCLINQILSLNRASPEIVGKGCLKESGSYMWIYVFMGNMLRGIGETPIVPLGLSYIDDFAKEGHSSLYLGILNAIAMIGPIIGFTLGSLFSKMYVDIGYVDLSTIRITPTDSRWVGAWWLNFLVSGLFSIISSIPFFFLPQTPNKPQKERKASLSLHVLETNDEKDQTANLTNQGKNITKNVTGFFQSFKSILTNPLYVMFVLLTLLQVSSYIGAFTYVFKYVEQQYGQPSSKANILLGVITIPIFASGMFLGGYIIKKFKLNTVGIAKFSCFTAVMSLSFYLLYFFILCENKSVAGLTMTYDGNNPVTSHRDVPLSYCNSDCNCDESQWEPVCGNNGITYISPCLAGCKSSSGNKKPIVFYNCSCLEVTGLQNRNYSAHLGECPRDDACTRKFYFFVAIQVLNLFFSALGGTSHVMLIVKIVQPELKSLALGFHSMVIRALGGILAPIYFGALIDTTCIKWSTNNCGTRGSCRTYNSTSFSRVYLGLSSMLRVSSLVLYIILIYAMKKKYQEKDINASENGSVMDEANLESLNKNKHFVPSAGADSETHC
In short: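 HEK293 cells stably transfected with OATP1B1*1A, OATP1B3 or OATP2B1, plus wild-type cells, were seeded on poly-D-lysine plates. Culture was 48 h at 37°C in DMEM with 10% FBS, pyruvate, nonessential amino acids and GlutaMAX. Test compound was 1 µM for 2 min; rosuvastatin probe was 1 µM over 2–4 min. Cells were washed four times in ice-cold buffer and lysed in methanol with internal standard. Readouts were uptake ratio versus wild-type and glucuronide/probe ratio of ratios; mean ± SD, n=3 in one experiment.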

[3] = molecular target: T2, OATP1B1*15 (Homo sapiens, UniProt Q9Y6L6, N130D/V174A); test: Uptake into OATP1B1 variant-transfected vs wild-type HEK293 cells; type: in vitro ADME; conditions: for Uptake ratio (vs. wild‐type HEK293 cells): 2 minutes
T2 sequence (Q9Y6L6 1-691 N130D/V174A): T1 sequence (Q9Y6L6 1-691) with N130D, V174A
In short: (§1)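 HEK293 cells stably expressing an OATP1B1 variant, alongside wild-type HEK293, were seeded at 0.5–1.2 × 10⁵ cells/well on poly-D-lysine plates. They grew 48 h at 37°C and 5% CO₂ in DMEM with 10% FBS, 1% pyruvate, nonessential amino acids and GlutaMAX. Substrate was 1 µM (0.5 µM where footnoted) for 2 min, then four ice-cold buffer washes and methanol lysis with internal standard. Uptake ratio (transfected/wild-type) is expressed as % of OATP1B1*14 in the same experiment; n=3 determinations.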

[4] = molecular target: T3, OATP1B1*5 (Homo sapiens, UniProt Q9Y6L6, V174A); test: as above; type: in vitro ADME; conditions: for Uptake ratio (vs. wild‐type HEK293 cells): 2 minutes
T3 sequence (Q9Y6L6 1-691 V174A): T1 sequence (Q9Y6L6 1-691) with V174A
In short: as §1

[5] = molecular target: T4, OATP1B1*14 (Homo sapiens, UniProt Q9Y6L6, N130D/P155T); test: Uptake into OATP1B1 variant-transfected vs wild-type HEK293 cells; type: in vitro ADME; conditions: substrate 1 µM; for Uptake ratio as percentage of OATP1B1*14 in the same experiment: OATP1B1*14 (reference); for Uptake ratio (vs. wild‐type HEK293 cells): OATP1B1*14, 2 minutes
T4 sequence (Q9Y6L6 1-691 N130D/P155T): T1 sequence (Q9Y6L6 1-691) with N130D, P155T

[6] = molecular target: T5, OAT2 (Homo sapiens, UniProt Q9Y694); test: Uptake into transporter-transfected vs wild-type HEK293 cells; type: in vitro ADME; conditions: cyclic guanosine monophosphate 0.5 µM, two to four minutes
T5 sequence (Q9Y694 1-548): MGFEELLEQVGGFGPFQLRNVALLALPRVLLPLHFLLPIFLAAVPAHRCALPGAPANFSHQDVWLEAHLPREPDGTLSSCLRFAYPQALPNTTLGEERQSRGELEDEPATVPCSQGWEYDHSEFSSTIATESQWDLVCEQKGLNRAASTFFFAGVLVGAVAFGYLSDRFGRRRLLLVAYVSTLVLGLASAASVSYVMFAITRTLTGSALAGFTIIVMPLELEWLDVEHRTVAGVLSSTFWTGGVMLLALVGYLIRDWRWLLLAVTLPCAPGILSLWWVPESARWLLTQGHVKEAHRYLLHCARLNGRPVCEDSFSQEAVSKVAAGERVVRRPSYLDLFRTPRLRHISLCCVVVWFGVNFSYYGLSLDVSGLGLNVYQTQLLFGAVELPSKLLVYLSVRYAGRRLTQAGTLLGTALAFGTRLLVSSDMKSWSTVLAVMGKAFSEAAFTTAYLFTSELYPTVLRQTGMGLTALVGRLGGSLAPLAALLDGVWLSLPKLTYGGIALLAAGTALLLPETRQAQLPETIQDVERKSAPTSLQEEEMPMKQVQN
In short: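 Transfected HEK293 lines were OAT2 and OCT1, each run against wild-type cells, seeded on poly-D-lysine plates. Culture was 48 h at 37°C in DMEM with 10% FBS plus 1% gentamycin, 1% sodium pyruvate and 50 µg/mL hygromycin B. Probes were cyclic GMP 0.5 µM (OAT2) and metformin 20 µM (OCT1), over 2–4 min; test compound was 1 µM for 2 min. After four ice-cold washes and methanol lysis, the uptake ratio versus wild-type and the ratio of ratios were derived; n=3 in one experiment.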

[7] = SLCO1B1 c.521 C/C genotype (n = 13)
[8] = SLCO1B1 c.521 T/C genotype (n = 113)
[9] = SLCO1B1 c.521 T/T genotype (control; n = 230)

Plasma concentration, ratio to control (95% CI) ([1]; C/C genotype (n = 13) vs T/T): 1.35 (0.865, 2.11)
Plasma concentration, geometric mean (95% CI) [1, 7]: 567 (367, 876) ng/mL
Plasma concentration, geometric mean (95% CI) [1, 8]: 378 (326, 438) ng/mL
Plasma concentration, geometric mean (95% CI) [1, 9]: 419 (378, 465) ng/mL
Plasma concentration, ratio to control (95% CI) ([1]; T/C genotype (n = 113) vs T/T): 0.900 (0.751, 1.08)
Mean fasting plasma concentration, lower in women than in men [1]: ~ 20%
SMILES: C[C@H](CCC(=O)NCC(=O)O)[C@H]1CC[C@H]2[C@@H]3[C@H](O)C[C@@H]4C[C@H](O)CC[C@]4(C)[C@H]3CC[C@]12C [GCDCA, Glycochenodeoxycholate]

Uptake ratio (vs. wild‐type HEK293 cells) [2]: 2.7 ± 0.1
Uptake ratio as percentage of OATP1B1*14 in the same experiment ([3]; experiment 1, substrate 1 µM): 47%
Uptake ratio (vs. wild‐type HEK293 cells) ([3]; experiment 1, substrate 1 µM): 1.5 ± 0.1
Uptake ratio as percentage of OATP1B1*14 in the same experiment ([3]; experiment 2, substrate 1 µM): 48%
Uptake ratio (vs. wild‐type HEK293 cells) ([3]; experiment 2, substrate 1 µM): 1.5 ± 0.1
Uptake ratio as percentage of OATP1B1*14 in the same experiment ([4]; experiment 1, substrate 1 µM): 56%
Uptake ratio (vs. wild‐type HEK293 cells) ([4]; experiment 1, substrate 1 µM): 1.8 ± 0.2
Uptake ratio as percentage of OATP1B1*14 in the same experiment ([4]; experiment 2, substrate 1 µM): 61%
Uptake ratio (vs. wild‐type HEK293 cells) ([4]; experiment 2, substrate 1 µM): 1.9 ± 0.1
Uptake ratio as percentage of OATP1B1*14 in the same experiment ([5]; experiment 1): 100%
Uptake ratio as percentage of OATP1B1*14 in the same experiment ([5]; experiment 2): 100%
Uptake ratio (vs. wild‐type HEK293 cells) ([5]; experiment 1): 3.2 ± 0.1
Uptake ratio (vs. wild‐type HEK293 cells) ([5]; experiment 2): 3.1 ± 0.1
Uptake ratio (vs. wild‐type HEK293 cells) ([5]; experiment 3): 4.4 ± 0.1
SMILES: CC(C)n1c(/C=C/C(O)CC(O)CC(=O)O)c(-c2ccc(F)cc2)c2ccccc21 (stereo not drawn) [Fluvastatin, fluvastatin]

Uptake ratio (vs. wild‐type HEK293 cells), probe [6]: 23.6 ± 0.58
SMILES: Nc1nc2c(ncn2[C@@H]2O[C@@H]3COP(=O)(O)O[C@H]3[C@H]2O)c(=O)[nH]1 [cyclic guanosine monophosphate]

Plasma concentration, ratio to control (95% CI) ([1]; C/C genotype (n = 13) vs T/T): 1.16 (0.675, 1.98)
Plasma concentration, geometric mean (95% CI) [1, 7]: 141 (83.3, 237) ng/mL
Plasma concentration, geometric mean (95% CI) [1, 8]: 124 (104, 149) ng/mL
Plasma concentration, geometric mean (95% CI) [1, 9]: 122 (107, 138) ng/mL
Plasma concentration, ratio to control (95% CI) ([1]; T/C genotype (n = 113) vs T/T): 1.02 (0.822, 1.27)
Mean fasting plasma concentration, lower in women than in men [1]: ~ 20%
SMILES: C[C@H](CCC(=O)NCC(=O)O)[C@H]1CC[C@H]2[C@@H]3CC[C@@H]4C[C@H](O)CC[C@]4(C)[C@H]3C[C@H](O)[C@]12C [GDCA, glycodeoxycholate]

— PMC7983942 (Clinical Pharmacology and Therapeutics, 2020)
